# In the library only some 2.4% were active in any assay of this set; here they are far more common.
# NPY-Y1 antag: antagonists of human neuropeptide Y receptor Y1; inhibition, % at 3.6 µM; 200,000 tested, 1% active; HEK293-CNG Y1 cells, membrane potential fluorescence; NPY at EC95, then isoproterenol;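 active = inhibition above the campaign mean inhibition of all tested compounds plus 3 SD, cut at about 20% in these data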
#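 Benchmarks – high control isoproterenol alone, low control NPY with isoproterenol · Material – HEK293 Y1/CNG channel cell line · Times – dye 3 h, compound 60 min room temperature, stimulation 45 min · Probe or stimulus – NPY (25 nM), isoproterenol (1 µM), Ro 20-1724 (25 µM) · Evaluation – % inhibition of NPY effect · Signal – fluorescence, membrane potential probe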
# S1P4 antagonist: antagonists of human S1P4 receptor | O95977 | S1P4-expressing cells, antagonist mode, reporter read-out | inhibition, % at 4.98 µM | 220,000 tested, 0.26% active | AID 1510; in the data active = inhibition above about 29%
# NPY2 pot ag: potentiates or activates human NPY-Y2 receptor; P49146; cells expressing NPY-Y2, potentiator/agonist read-out; activation, % at 3.6 µM; 220,000 tested, 0.45% active; in the data active = activation above about 27%;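 also: cells stimulated with NPY near EC25 plus isoproterenol at EC100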
# Target sequence (P49146 whole entry, looked up): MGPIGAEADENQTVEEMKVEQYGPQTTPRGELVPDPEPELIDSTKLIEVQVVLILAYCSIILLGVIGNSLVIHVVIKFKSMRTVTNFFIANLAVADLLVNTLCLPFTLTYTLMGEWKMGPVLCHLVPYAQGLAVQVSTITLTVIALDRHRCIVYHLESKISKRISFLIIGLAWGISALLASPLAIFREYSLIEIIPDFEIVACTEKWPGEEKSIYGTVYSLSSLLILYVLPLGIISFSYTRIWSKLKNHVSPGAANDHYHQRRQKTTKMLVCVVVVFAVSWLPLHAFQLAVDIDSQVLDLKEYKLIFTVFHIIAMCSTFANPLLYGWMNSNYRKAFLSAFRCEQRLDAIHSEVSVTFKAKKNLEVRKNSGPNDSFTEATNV
# NPY Y2 blocker: antagonists of human neuropeptide Y receptor Y2; P49146; NPY-Y2 expressing cells, antagonist mode; 140,000 tested, 0.99% active; inhibition, % at 2.7 µM; in the data active = inhibition above about 17%
# S1P4 agonist: agonists of human S1P4 receptor | S1P4-expressing cell line, agonist reporter assay | AID 1509 | O95977 | activation, % at 4.98 µM | 220,000 tested, 0.35% active; in the data active = activation above about 11%
# NPY1 pot ag: potentiates or activates human NPY-Y1 receptor. 220,000 tested, 0.37% active. NPY-Y1 expressing cells, potentiator/agonist activation. AID 1304. activation, % at 3.6 µM; in the data active = activation above about 33%, passing the limit was not always enough;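 also: cells stimulated with NPY at EC10 then isoproterenol at EC100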
# NPY-Y2 confirm: confirmation of human NPY-Y2 receptor potentiators or agonists; shares compounds with NPY2 pot ag; cell-based NPY-Y2 potentiator/agonist assay; activation, % at 3.6 µM; 450 tested, 20% active; AID 1539; in the data active = activation above about 33%
# NPY-Y1 counter: counter-screen for NPY-Y2 potentiators or agonists: NPY-Y1 potentiators or agonists; 450 tested, 20% active; AID 1651; shares compounds with NPY2 pot ag; Y1 HEK293-CNG cells, membrane potential fluorescence; activation, % at 3.6 µM; in the data active = activation above about 45%;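 also: cells stimulated with submaximal NPY then isoproterenol with phosphodiesterase inhibitor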
# NPY-Y1 ag 2: activates human NPY-Y1, counter-screen for NPY-Y2 potentiators; HEK293 Y1-CNGC, membrane potential fluorescence, agonism; shares compounds with NPY2 pot ag; 450 tested, 37% active; AID 1702; activation, % at 3.6 µM;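 active = activation above the mean of DMSO-only control wells plus 3 SD, cut at about 18% in these data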;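 also: cells stimulated with 1 µM isoproterenol plus the PDE inhibitor Ro 20-1724; Y1 agonists lower the membrane potential dye signal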
# CNGC inh: cyclic nucleotide gated channel inhibition as counter-screen | shares compounds with NPY2 pot ag | HEK293-CNG parental, isoproterenol cAMP, membrane potential fluorescence | inhibition, % at 3.6 µM | 450 tested, 32% active | AID 1703;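 active = inhibition above the control-well mean plus 3 SD of those wells, cut at about 22% in these data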
# Y2 agonist ctr: activates human NPY-Y2 receptor in potentiator counter-screen. HEK293 Y2/CNGC cells, membrane potential fluorescence, agonist mode. shares compounds with NPY2 pot ag. 450 tested, 56% active. activation, % at 3.6 µM. AID 1710;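 active = activation above the mean of solvent-only control wells plus 3 SD, cut at about 10% in these data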;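 also: cells stimulated by isoproterenol with no NPY added so direct agonism is tested; agonism lowers probe fluorescence through less cAMP and CNG channel opening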
# Hits are given with their value; - = inactive; . = no result given.
SMILES,NPY-Y1 antag,S1P4 antagonist,NPY2 pot ag,NPY Y2 blocker,S1P4 agonist,NPY1 pot ag,NPY-Y2 confirm,NPY-Y1 counter,NPY-Y1 ag 2,CNGC inh,Y2 agonist ctr
CC(CNC(=O)CCc1nnc(CCC2CCCCC2)o1)c1ccccc1 (centres undefined),-,-,-,.,-,-,.,.,.,.,.
Oc1ccc(Cl)cc1CNn1cnnc1,-,-,-,.,-,-,.,.,.,.,.
O=S(=O)(c1ccc(S(=O)(=O)N(Cc2ccco2)Cc2ccccc2Cl)cc1)N1CCCC1,-,-,-,-,-,-,.,.,.,.,.
COc1cccc(C2c3c(oc4ccccc4c3=O)C(=O)N2CCCN(C)C)c1OC (centres undefined),-,-,-,-,-,-,.,.,.,.,.
Nc1cc(-c2ccc(Br)cc2)nn1Cc1ccccc1,-,-,36,.,-,-,-,-,-,-,28
CCOC(=O)C(=CNc1cc(Cl)c(-c2ccco2)c(Cl)c1)C(=O)OCC,.,-,-,.,-,-,.,.,.,.,.
CCCCCCCC(=O)NC(Nc1ccc(S(N)(=O)=O)cc1)C(Cl)(Cl)Cl (centres undefined),-,-,-,-,-,-,.,.,.,.,.
N=c1c(C(=O)NC2CCCC2)cc2c(=O)n3ccccc3nc2n1C1CCCC1,-,-,-,-,-,-,.,.,.,.,.
CCN(CC)CC(O)Cn1c2ccccc2c2ccccc21 (centres undefined),-,-,38,-,-,-,38,-,29,-,41
CC(C)C[C@H](NC(=O)Nc1ccc2c(c1)OCCO2)C(=O)O,.,-,-,.,-,-,.,.,.,.,.
C=CCN(c1cccc(C(F)(F)F)c1)S(=O)(=O)c1cccc(C(=O)OCC(=O)NCCC)c1,-,-,-,-,-,-,.,.,.,.,.
Cc1ccc(C(=O)N2CC3(C)CN(C(=O)c4ccc(C)cc4)CC(C)(C2)C3=O)cc1,-,-,30,-,-,-,-,-,-,-,-
CC1(C)C(=O)OC(/C=C\c2ccccc2)C(C)(C)C1=O (centres undefined),-,-,33,.,-,-,-,-,-,-,-
O=[N+]([O-])c1cc(C(F)(F)F)ccc1NCCNC(=S)Nc1ccc(Cl)cc1,-,-,36,-,-,-,36,-,39,23,46
Cc1ccc2nc(N(CCN(C)C)C(=O)/C=C/c3cccs3)sc2c1,-,-,52,-,-,-,91,107,89,86,97
COc1cc(-c2noc(C)n2)cc(OC)c1OC,.,-,-,.,-,-,.,.,.,.,.
CN(C)S(=O)(=O)c1cccc(NC(=S)NCCCn2ccnc2)c1,-,-,-,.,-,-,.,.,.,.,.
Oc1ccc(Cl)cc1Cc1cc(Cl)ccc1O,-,-,62,-,-,-,39,-,36,28,32
CCc1cc[n+](/C(C(=S)Nc2cccc(C)c2)=C(/[O-])c2ccc(C)c([N+](=O)[O-])c2)cc1,-,-,42,-,-,-,-,-,-,-,15
O=C1c2cccc3cccc(c23)C(=O)N1CC1CCN(CC(O)COCc2ccc3c(c2)OCO3)CC1 (centres undefined),-,-,50,-,-,-,75,90,21,-,65
CC(=O)c1ccc(NC(=O)C2CCCN(C(=O)c3ccc(Cl)cc3)C2)cc1 (centres undefined),-,-,28,.,-,-,-,-,29,30,30
CC1(C)C(=O)OC(c2c3ccccc3cc3ccccc23)C(C)(C)C1=O (centres undefined),.,-,-,.,-,-,.,.,.,.,.
CC1=CC=CN2C1=NC(=O)CC2(C)C(=O)N(CC(=O)NC1CCCC1)c1cc(C)cc(C)c1 (centres undefined),-,-,-,.,-,-,.,.,.,.,.
C/C(CC(=O)NCCN1CCOCC1)=N\NC(=O)c1ccncc1,.,-,-,.,-,-,.,.,.,.,.
Cc1ccc(-n2cc(CNCCN3CCOC3=O)c(-c3ccc(F)cc3)n2)cc1,-,-,-,.,-,-,.,.,.,.,.
SMILES,NPY-Y1 antag,S1P4 antagonist,NPY2 pot ag,NPY Y2 blocker,S1P4 agonist,NPY1 pot ag,NPY-Y2 confirm,NPY-Y1 counter,NPY-Y1 ag 2,CNGC inh,Y2 agonist ctr
CC(C)CC(NC(=O)c1ccc(Cl)cc1)C(=O)OCc1cc([N+](=O)[O-])cc2c1OCOC2 (centres undefined),-,-,28,-,-,-,-,-,-,-,18
O=C(Nc1ccc(Cl)cc1)N1CCCN(c2ccc(C(F)(F)F)cc2[N+](=O)[O-])CC1,.,-,48,.,-,-,47,76,78,60,58
O=C(CSc1nnc(-c2ccc(C(F)(F)F)cn2)s1)c1ccc(Cl)cc1,.,-,-,.,-,-,.,.,.,.,.
COc1cccc(NC(=O)c2ccc(NCCCN3CCC(C)CC3)c([N+](=O)[O-])c2)c1,-,-,-,.,-,-,.,.,.,.,.
Fc1ccc(Nc2nc(-c3cccnc3)cs2)cc1,-,-,34,.,-,-,35,58,59,43,43
CCC(C)(C)NC(=O)C(c1cccn1C)N(Cc1ccccc1)C(=O)Cn1nnc2ccccc21 (centres undefined),-,-,61,-,-,-,-,-,-,-,-
c1ccc2c(c1)CCN(C1=Nc3cccc4cccc1c34)C2,-,-,33,.,-,-,64,88,62,62,61
CC(C)(C)NC(=O)CSc1nc2ccc(NC(=O)CSc3nnnn3Cc3ccccc3)cc2s1,-,-,-,-,-,-,.,.,.,.,.
Cc1[nH]nc2ncc(C(=O)c3cc(F)ccc3O)cc12,-,-,-,-,-,-,.,.,.,.,.
Cc1ccccc1NC(=O)c1snc2c(=O)[nH]cnc12,-,-,-,.,-,-,.,.,.,.,.
Cc1ccc(Nc2nc(-c3ccncc3)cs2)cc1,-,-,36,.,-,-,35,48,60,49,46
CCOC(=O)C1CCN(CC(O)COCc2ccc3c(c2)OCO3)CC1 (centres undefined),-,-,-,.,-,-,.,.,.,.,.
COc1ccc(N2CCN(c3cc(C)c4ccc(O)cc4n3)CC2)cc1,-,-,-,-,-,-,.,.,.,.,.
COc1ccc(-c2csc(NC(=O)c3ccccc3NS(=O)(=O)c3ccc(C)cc3)n2)cc1,-,-,65,-,-,-,-,-,-,-,25
COc1ccc(C2CC(c3ccc4ccccc4c3)=NN2C(=O)CN2CCC(C(N)=O)CC2)cc1 (centres undefined),-,-,-,.,-,-,.,.,.,.,.

# Bioassay records from PubChem BioAssay.
